These results are taken from article PMC4749511 (Bioorganic & medicinal chemistry, 2015).

Entries after “also recorded” stand apart in the source; their conditions may differ.

For one assay, the target named is rat FTase (Rattus norvegicus, UniProt Q02293+Q04631). The experiment in a line: Fluorescence-based FTase assay. It counts as biochemical. The settings on record: tested at 10, 25 and 50 μM. In outline:
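Rat FTase added in enzyme solution (62.5 nM FTase, Tris pH 7.5, ZnCl2, MgCl2, KCl, DTT, BSA) to start reaction. Wells held dansyl-GCVLS, FPP, DTT, Tris pH 7.5, MgCl2, ZnCl2, octyl-β-D-glucopyranoside and test compound in DMSO (12.5 μL DMSO per 250 μL). Fluorescence read at 340 nm excitation, 535 nm emission, every 40 s for 1 h. Rate from first 10 min converted to nM/s via νi = RP/ΔF.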

Another assay has as its system EGFP-K-Ras (K-Ras4b). In words: EGFP-K-Ras plasma membrane localization by confocal microscopy. The settings on record: HCT-116 cells, 20 hours. The class given is cell-based, human. The method in brief:
(§1)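 HCT-116 cells (DMEM, 10% FBS, 1% NEAA, 37 °C, 5% CO2) seeded at 4 × 10^4 per glass-bottom well and transfected 24 h later with the EGFP-Ras plasmid (0.5 μg DNA per 1 μL TrueFect). Treated with FTI or DMSO vehicle for 20 h, then live confocal imaging (488 nm excitation, 500-600 nm emission), at least 40 cells per condition. Normalised (0-1) line-scan intensity across each cell; PM width 1 μm.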

The target of assay [1] is T1, human Rce1 (HsRce1) (Homo sapiens, UniProt Q9Y256).
T1 sequence (Q9Y256 1-329): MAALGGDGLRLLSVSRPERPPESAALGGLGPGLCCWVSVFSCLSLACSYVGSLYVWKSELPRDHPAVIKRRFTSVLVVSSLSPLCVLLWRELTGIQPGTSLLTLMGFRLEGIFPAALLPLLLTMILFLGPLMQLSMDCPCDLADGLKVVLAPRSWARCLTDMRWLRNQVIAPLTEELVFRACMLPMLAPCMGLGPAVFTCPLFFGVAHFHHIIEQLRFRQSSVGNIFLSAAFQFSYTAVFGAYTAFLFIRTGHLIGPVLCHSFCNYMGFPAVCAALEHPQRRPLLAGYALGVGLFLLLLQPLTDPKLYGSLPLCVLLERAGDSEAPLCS
In words: In vitro fluorescence-based CaaX proteolysis assay. It counts as biochemical. The settings on record: single-point, 10 μM. In outline: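 Membranes from yeast expressing HsRce1, in 200 mM Tris pH 7.5, 200 mM NaCl, 1 mg/mL BSA. Preincubated with test compound (from 50× DMSO stock) for 15 min at 30 °C in duplicate wells. Started with quenched ABZ-KSKTKC(farnesyl)QLIM at 20 μM final; membranes 0.25 mg/mL final. Fluorescence 320/420 nm read every 30-60 s for 60 min at 30 °C. Initial velocities expressed as % of DMSO control, normalised by trypsin (10 μg/mL) full digestion.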

In the next assay the test system is GFP-Ras2p reporter. The note with it: yeast cells; cited from earlier work.
The target of assay [2] is T1, human Rce1 (HsRce1). The settings on record: read-out: HsRce1 IC50; in vitro proteolysis assay; cited from earlier work.
The next assay relates to EGFP-N-Ras. In words: EGFP-N-Ras plasma membrane localization by confocal microscopy. It counts as cell-based, human. The settings on record: HCT-116 cells, FTI 2 μM, 20 hours. The method in brief: as §1
The subject of a further assay is EGFP-H-Ras. The experiment in a line: EGFP-H-Ras plasma membrane localization by confocal microscopy. It counts as cell-based, human. The note with it: HCT-116 cells, FTI 2 μM, 20 hours. In outline:
as §1

As for `Oc1c(C(Nc2ccccc2)c2ccccc2)ccc2cccnc12` (stereo not drawn) [Compound 2, 7-(Phenyl(phenylamino)methyl)quinolin-8-ol], the “FTase activity inhibition (in words)” value on rat FTase was “not inhibited”. Also, the “K-Ras PM association (percent of total fluorescence at the PM)” value in the assay on EGFP-K-Ras (K-Ras4b) (Rce1 inhibitor 25 μM) is reported as “more effective at mislocalizing K-Ras than the FTI”.

Regarding `O=C(O)c1ccc(NC(c2ccccc2)c2ccc(Br)cc2)cc1` (stereo not drawn) [Compound 52, 4-(((4-Bromophenyl)(phenyl)methyl)amino) benzoic acid], the “HsRce1 inhibition (in words)” value on human Rce1 (HsRce1) [1] was “relatively inactive”.

Consider “Methyl 4-(((8-methoxyquinolin-7-yl)(phenyl)methyl)amino)benzoate [Compound 32]”, for which, at human Rce1 (HsRce1) [1], the “HsRce1 inhibition (in words)” value is listed as “little inhibitory activity”.

With `Oc1ccc2ccccc2c1C(Nc1ccccc1)c1ccccc1` (stereo not drawn) [Compound 34, 1-(Phenyl(phenylamino)methyl)naphthalen-2-ol], the “HsRce1 inhibition (in words)” value on human Rce1 (HsRce1) [1] was “weaker inhibitors”.

With `c1ccc(NC(c2ccccc2)c2ccc3ccccc3c2)cc1` (stereo not drawn) [Compound 44, N-(naphthalen-2-yl(phenyl)methyl)aniline], the “HsRce1 inhibition (in words)” value at human Rce1 (HsRce1) [1] is on record as “little inhibitory activity”.

Take `CCOC(=O)c1ccc(NC(c2ccc(Br)cc2)c2ccc(Br)cc2)cc1` [Compound 50, Ethyl 4-((bis(4-bromophenyl)methyl)amino)benzoate]: the “HsRce1 inhibition (in words)” value at human Rce1 (HsRce1) [1] was “relatively inactive”.

In the case of `O=C(O)c1ccc(NC(c2ccc3cccnc3c2O)C2CCCCC2)cc1` (stereo not drawn) [Compound 17, 4-((Cyclohexyl(8-hydroxyquinolin-7-yl)methyl)amino)benzoic acid], in the assay with EGFP-K-Ras (K-Ras4b) (Rce1 inhibitor 25 μM), the “K-Ras PM association (percent of total fluorescence at the PM)” value is on record as “more effective at mislocalizing K-Ras than the FTI”.

Take `Oc1c(C(Nc2ccccc2)c2ccccc2)cc(Br)c2ccccc12` (stereo not drawn) [Compound 33, 4-Bromo-2-(phenyl(phenylamino)methyl)naphthalen-1-ol]: the “HsRce1 inhibition (in words)” value at human Rce1 (HsRce1) [1] is “retained inhibitory activity”.

`c1ccc(NC(c2ccccc2)c2ccc3cccnc3c2)cc1` (stereo not drawn) [Compound 43, N-(Phenyl(quinolin-7-yl)methyl)aniline]: the “HsRce1 inhibition (in words)” value at human Rce1 (HsRce1) [1] is “little inhibitory activity”.

Regarding `O=C(O)c1ccc(NC(c2ccc(Br)cc2)c2ccc(Br)cc2)cc1` [Compound 53, 4-((bis(4-Bromophenyl)methyl)amino)benzoic acid], the “HsRce1 inhibition (in words)” value on human Rce1 (HsRce1) [1] is “relatively inactive”.

With `O=C(O)c1ccc(NC(c2ccc(F)cc2)c2ccc3cccnc3c2O)cc1` (stereo not drawn) [Compound 6, 4-(((4-Fluorophenyl)(8-hydroxyquinolin-7-yl)methyl)amino)benzoic acid], in the assay with EGFP-K-Ras (K-Ras4b) (Rce1 inhibitor 25 μM), the “K-Ras PM association (percent of total fluorescence at the PM)” value was “more effective at mislocalizing K-Ras than the FTI”.

As to `O=C(O)c1ccc(NC(c2ccc3cccnc3c2O)c2c(F)cc(Br)cc2F)cc1` (stereo not drawn) [Compound 25, 4-(((4-Bromo-2,6-difluorophenyl)(8-hydroxyquinolin-7-yl)methyl)amino)benzoic acid], the “HsRce1 inhibition (in words)” value at human Rce1 (HsRce1) [1] is listed as “no significant reduction in Rce1 activity”.

For `O=C(O)c1ccc(NC(c2ccccc2)c2ccccc2)cc1` [Compound 51, 4-(Benzhydrylamino)benzoic acid], on human Rce1 (HsRce1) [1], the “HsRce1 inhibition (in words)” value is “inactive; also recorded: Neither the ethyl ester 48 nor the acid derivative 51 showed any effect upon inhibition of the enzyme”.

In the case of `Oc1ccc2ccc(O)c(C(Nc3ccccc3)c3ccccc3)c2c1` (stereo not drawn) [Compound 35, 1-(Phenyl(phenylamino)methyl)naphthalene-2,7-diol], the “HsRce1 inhibition (in words)” value on human Rce1 (HsRce1) [1] is on record as “weaker inhibitors”.

Take `O=C(O)c1ccc(NC(c2cccnc2)c2ccc3cccnc3c2O)cc1` (stereo not drawn) [Compound 16, 4-(((8-Hydroxyquinolin-7-yl)(pyridin-3-yl)methyl)amino)benzoic acid]: the “HsRce1 inhibition (in words)” value at human Rce1 (HsRce1) [1] is “no significant reduction in Rce1 activity”.

Consider `C[C@@H](N[C@H](c1ccccc1)c1c(O)ccc2ccccc12)c1ccccc1` [Compound 47], for which the “HsRce1 inhibition (in words)” value at human Rce1 (HsRce1) [1] is on record as “weaker inhibitors”.

As for `Oc1c(C(Nc2ccccc2)c2c(F)cc(Br)cc2F)ccc2cccnc12` (stereo not drawn) [Compound 24, 7-((4-Bromo-2,6-difluorophenyl)(phenylamino)methyl)quinolin-8-ol], the “HsRce1 inhibition (in words)” value on human Rce1 (HsRce1) [1] is listed as “no significant reduction in Rce1 activity”.

Consider `CCCCCCCCOc1ccc(C(Nc2ccccc2)c2ccc3cccnc3c2O)cc1` (stereo not drawn) [Compound 26, 7-((4-(Octyloxy)phenyl)(phenylamino)methyl)quinolin-8-ol], for which the “HsRce1 inhibition (in words)” value at human Rce1 (HsRce1) [1] is recorded as “did not inhibit HsRce1 activity significantly”.

For `O=[N+]([O-])c1ccc(C(Nc2ccccc2)c2ccc3cccnc3c2O)cc1` (stereo not drawn) [Compound 7, reference compound], the “HsRce1 inhibition (in words)” value at human Rce1 (HsRce1) [1] is on record as “did not inhibit HsRce1 activity significantly”.

Consider `O=C(O)c1ccc(NC(c2ccc(Br)cc2)c2ccc3cccnc3c2O)cc1` (stereo not drawn) [Compound 5, 4-(((4-Bromophenyl)(8-hydroxyquinolin-7-yl)methyl)amino)benzoic acid], for which the “FTase activity inhibition (in words)” value at rat FTase is reported as “not inhibited”.

With `CCOC(=O)c1ccc(NC(c2ccccc2)c2ccccc2)cc1` [Compound 48, Ethyl 4-(benzhydrylamino)benzoate], the “HsRce1 inhibition (in words)” value at human Rce1 (HsRce1) [1] is given as “Neither the ethyl ester 48 nor the acid derivative 51 showed any effect upon inhibition of the enzyme”.

Consider `O=C(O)c1cccc(NC(c2ccccc2)c2ccc3ccccc3c2O)c1` (stereo not drawn) [Compound 30, 3-(((1-Hydroxynaphthalen-2-yl)(phenyl)methyl)amino)benzoic acid], for which the “FTase activity inhibition (in words)” value on rat FTase was “not inhibited”.

Turning to `N#Cc1ccc(C(Nc2ccc(C(=O)O)cc2)c2ccc3cccnc3c2O)cc1` (stereo not drawn) [Compound 3, 4-(((4-Cyanophenyl)(8-hydroxyquinolin-7-yl)methyl)amino)benzoic acid], the “HsRce1 inhibition (in words)” value at human Rce1 (HsRce1) [1] is given as “did not inhibit HsRce1 activity significantly”.

The IC50 is the concentration needed to halve the response being measured. For `O=C(O)c1ccc(NC(c2ccccc2)c2ccc3cccnc3c2O)cc1` (stereo not drawn) [Compound 1, 4-(((8-Hydroxyquinolin-7-yl)(phenyl)methyl)amino)benzoic acid], the “GFP-Ras2p reporter mislocalization (in words)” value with GFP-Ras2p reporter is “mislocalizes a GFP-Ras2p reporter”. In addition, the IC50 at human Rce1 (HsRce1) [2] was 9 µM. Moreover, the “K-Ras PM association (percent of total fluorescence at the PM)” value in the assay on EGFP-K-Ras (K-Ras4b) (Rce1 inhibitor 25 μM) is listed as “more effective at mislocalizing K-Ras than the FTI”.

In the case of `Oc1c(CNc2ccccc2)ccc2cccnc12` [Compound 20, 7-((Phenylamino)methyl)quinolin-8-ol], the “HsRce1 inhibition (in words)” value on human Rce1 (HsRce1) [1] was “no significant effect on Rce1 proteolysis activity”.

In the case of `CCOC(=O)c1ccc(NC(c2ccccc2)c2ccc(Br)cc2)cc1` (stereo not drawn) [Compound 49, Ethyl 4-(((4-bromophenyl)(phenyl)methyl)amino)benzoate], the “HsRce1 inhibition (in words)” value on human Rce1 (HsRce1) [1] is “relatively inactive”.

As for `CC[C@H](C)[C@@H](CO[C@@H](Cc1ccccc1)C(=O)N[C@@H](CCS(C)(=O)=O)C(=O)OC(C)C)NC[C@@H](N)CS` [L744,832], the “N-Ras PM association (percent of total fluorescence at the PM)” value in the assay with EGFP-N-Ras was below 10%. Moreover, the “H-Ras PM association (percent of total fluorescence at the PM)” value in the assay on EGFP-H-Ras is recorded as below 10%. Further, the “K-Ras PM association (percent of total fluorescence at the PM)” value with EGFP-K-Ras (K-Ras4b) (FTI 2 μM) is around 35%.

For the compound `O=C(O)c1ccc(NC(c2ccccn2)c2ccc3cccnc3c2O)cc1` (stereo not drawn) [Compound 15, 4-(((8-Hydroxyquinolin-7-yl)(pyridin-2-yl)methyl)amino)benzoic acid], the “HsRce1 inhibition (in words)” value at human Rce1 (HsRce1) [1] was “no significant reduction in Rce1 activity”.
